According to ChEMBL document CHEMBL1158902, “Polyprenylated benzophenones from Garcinia assigu and their potential cancer chemopreventive activities” (J Nat Prod, 2003):
pIC50: −log10 of the molar value.

Legend:
Raji [1] = assay: Inhibition of TPA-induced EBV-early antigen activation in human Raji cells at 0.32 nmol after 48 hrs relative to TPA; assay type: cell-based; design: scale not given: the % may be the effect or the level left; conditions: human gammaherpesvirus 4
Outline: (§1)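 Raji cells at 10^6 cells/mL were resuspended in RPMI 1640 with 10% FCS. Induction used 4 mM n-butyric acid plus 32 pmol TPA (20 ng/mL), with test compound added in DMSO. After 48 h at 37 °C, EA-positive cells were scored blind, at least 500 cells per assay. Activation is expressed as % of TPA-only control (100%) ± SD.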

Raji [2] = assay: Inhibition of TPA-induced EBV-early antigen activation in human Raji cells at 32 nmol after 48 hrs relative to TPA; assay type: cell-based; design: scale not given: the % may be the effect or the level left; conditions: human gammaherpesvirus 4; outline: as §1
[3] = Cytotoxicity against human Raji cells assessed as cell viability at 32 nmol after 48 hrs by trypan blue assay; assay type: cell-based; conditions: read-out: Activity
Outline: (§2)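 Raji cells grown to 10^6 cells/mL, pelleted, and resuspended in RPMI 1640 with 10% FCS. Medium held 4 mM n-butyric acid, 32 pmol TPA (20 ng/mL, in DMSO) and test compound in DMSO. Incubated 48 h at 37 °C. Cell number and viability counted by hemocytometer with Trypan Blue; at least 60% survival required for a valid result.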

[4] = Cytotoxicity against human Raji cells assessed as cell viability at 3.2 nmol after 48 hrs by trypan blue assay; assay type: cell-based; conditions: read-out: Activity; outline: as §2
[5] = Cytotoxicity against human Raji cells assessed as cell viability at 16 nmol after 48 hrs by trypan blue assay; assay type: cell-based; conditions: read-out: Activity; outline: as §2
Raji [6] = assay: Inhibition of TPA-induced EBV-early antigen activation in human Raji cells at 16 nmol after 48 hrs relative to TPA; assay type: cell-based; design: scale not given: the % may be the effect or the level left; conditions: human gammaherpesvirus 4; outline: as §1
Raji [7] = assay: Inhibition of TPA-induced EBV-early antigen activation in human Raji cells at 3.2 nmol after 48 hrs relative to TPA; assay type: cell-based; design: scale not given: the % may be the effect or the level left; conditions: human gammaherpesvirus 4; outline: as §1
[8] = Cytotoxicity against human Raji cells assessed as cell viability at 0.32 nmol after 48 hrs by trypan blue assay; assay type: cell-based; conditions: read-out: Activity; outline: as §2
[9] = tested on: Radical scavenging activity; assay: Antioxidant activity assessed as DPPH radical scavenging activity; assay type: functional
Outline: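 Test compound in ethanol mixed with 2 mL of 0.1 mM DPPH solution; held 30 min at room temperature, then absorbance at 520 nm read. EC50 estimated by probit transformation; IC50 as mean ± SD of five replicates.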

| Compound | Activity (Raji [1]) | Activity (Raji [2]) | viability at 48 h, 32 nmol [3] | viability at 48 h, 3.2 nmol [4] | viability at 48 h, 16 nmol [5] | Activity (Raji [6]) | Activity (Raji [7]) | viability at 48 h, 0.32 nmol [8] | pIC50 [9] |
| --- | --- | --- | --- | --- | --- | --- | --- | --- | --- |
| O=C(c1ccc(O)c(O)c1)c1c(O)cc(O)cc1O [MACLURIN] | 94.3% | 0% | 70% | > 80% | > 80% | 52.7% | 80.2% | > 80% |  |
| VITAMIN E |  |  |  |  |  |  |  |  | 4.64 |
| CC(C)=CC[C@@H]1C[C@@]2(CC=C(C)C)C(=O)[C@](CC=C(C)C)(C(=O)C(C(=O)c3ccccc3)=C2O)C1(C)C [CLUSIANONE] | 100% | 17.4% | 60% | > 80% | > 80% | 53.7% | 87.7% | > 80% | < 4.00 |
| CC(C)=CC[C@H]1C[C@@]23C[C@@H](CC=C(C)C)C(C)(C)[C@@](CC=C(C)C)(C(=O)C(C(=O)c4ccc(O)c(O)c4)=C2OC1(C)C)C3=O [CAMBOGIN] | 100% | 17.7% | 60% | > 80% | > 80% | 56% | 87.1% | > 80% | 4.88 |
| C=C(C)[C@@H](CC=C(C)C)C[C@@]12C[C@@H](CC=C(C)C)C(C)(C)[C@@](CC=C(C)C)(C(=O)C(C(=O)c3ccc(O)c(O)c3)=C1O)C2=O [GARCINOL] | 100% | 14.4% | 60% | > 80% | > 80% | 47% | 84.9% | > 80% | 4.99 |
| CC1(C)[C@@H](O)CC[C@]2(C)[C@H]3C(=O)C=C4[C@@H]5C[C@@](C)(C(=O)O)CC[C@]5(C)CC[C@@]4(C)[C@]3(C)CC[C@@H]12 [ENOXOLONE] | 100% | 15.6% | > 80% | > 80% | > 80% | 54.3% | 100% |  |  |
| C=C(C)[C@@H](CC=C(C)C)C[C@@]12C[C@@H](CC=C(C)C)C(C)(C)[C@@](CC=C(C)C)(C(=O)C(C(=O)c3ccc(O)c(OC)c3)=C1O)C2=O | 100% | 19.7% | 60% | > 80% | > 80% | 54.9% | 88.1% | > 80% | < 4.00 |
| COc1cc(C(=O)C2=C3OC(C)(C)[C@@H](CC=C(C)C)C[C@@]34C[C@@H](CC=C(C)C)C(C)(C)[C@@](CC=C(C)C)(C2=O)C4=O)ccc1O | 100% | 18.5% | 60% | > 80% | > 80% | 60.1% | 89% | > 80% | < 4.00 |
